Measured values gathered from unrelated publications.
Effect on: enzyme activity
Mode: inhibitor
TNKS2: Poly [ADP-ribose] polymerase tankyrase-2 (TNKS2, Homo sapiens, UniProt Q9H2K2)
FLT3 ITD: Receptor-type tyrosine-protein kinase FLT3 (FLT3, Homo sapiens, UniProt P36888, ITD)
mraY: mraY (Staphylococcus aureus, UniProt Q2FZ93)
TOP2A: DNA topoisomerase 2-alpha (TOP2A, Homo sapiens, UniProt P11388)

| Compound | target | method | IC50 |
| --- | --- | --- | --- |
| CC(C)(O)c1ccc(-c2nc3cc(NC(=O)c4cnc(OCc5ccccc5)nc4)ccc3c(=O)[nH]2)cc1 | TNKS2 | – | 16.3 nM |
| CN(C)CCNC(=O)c1ccc(-c2nc3ccc4[nH]ncc4c3c3c2CCCCC3)cn1 | FLT3 ITD | – | 420 nM |
| CCCCCCC#Cc1cncc(-c2nnc(SCc3cc([N+](=O)[O-])cc([N+](=O)[O-])c3)n2CCCN)c1 | mraY | – | 25000 nM |
| Fc1cccc(Nc2nc(-c3ccncc3)nc3c2CNCC3)c1 | TOP2A | – | 25000 nM |
| Cc1n[nH]c2ccc3nc(-c4ccc(C(=O)NCCN(C)C)cc4)c4c(c3c12)CCCCC4 | Receptor-type tyrosine-protein kinase FLT3 (FLT3, Homo sapiens, UniProt P36888, F691L) | – | 104 nM |
| CC(C)(O)c1ccc(-c2nc3cc(NC(=O)c4ccc(-c5ccccc5)cc4)ccc3c(=O)[nH]2)cc1 | TNKS2 | – | 35 nM |
| CN(C)c1cccc(Nc2nc(-c3ccncc3)nc3c2CNCC3)c1 | TOP2A | – | 140000 nM |
| CNC(=O)[C@H](Cc1c[nH]c2ccccc12)NC(=O)[C@@H](CC(=O)NO)CC(C)C | Stromelysin-1 (MMP3, Homo sapiens, UniProt P08254) | – | 12.5 nM |
| CCCCCCC#Cc1cncc(-c2nnc(SCc3cc([N+](=O)[O-])cc([N+](=O)[O-])c3)n2C2CCNCC2)c1 | mraY | – | ~100000 nM |
| CN(C)CCNC(=O)c1ccc(-c2nc3ccc4[nH]ncc4c3c3c2CCCCC3)cc1 | Receptor-type tyrosine-protein kinase FLT3 (FLT3, Homo sapiens, UniProt P36888) | – | 48 nM |
| COc1cccc(Nc2nc(-c3ccncc3)nc3c2CNCC3)c1 | TOP2A | – | 120000 nM |
| O=C(NC1CCCCC1)c1ccc(-c2nc3ccc4[nH]ncc4c3c3c2CCCC3)cc1 | FLT3 ITD | – | > 1000 nM |
| Cc1cc(C(=O)N2CC(N3CCN(C(=O)c4nccs4)CC3)C2)ccc1-c1ccc(F)c(Cl)c1 | Monoglyceride lipase (MGLL, Homo sapiens, UniProt Q99685) | fluorescence | 5.15 nM |
| CC(C)(O)c1ccc(-c2nc3cc(NC(=O)c4cnc(Oc5ccccc5)nc4)ccc3c(=O)[nH]2)cc1 | TNKS2 | – | 7.96 nM |
| Cc1cc2c(cc1C)N[C@H](c1ccccc1)[C@@H](O)C(=O)N2 | Aurora kinase C (AURKC, Homo sapiens, UniProt Q9UQB9) | ELISA | 211 nM |
